Reference: paper PMC9704493 (RSC Advances, 2022)
Where two headings read alike, the source gives them in different places.

What was measured:
Assay type in all cases: cell-based, human
MRC-5 fibroblasts = experiment: MTT cell viability assay, MRC-5 normal fibroblasts; conditions: for GI50: read-out: GI50 values (M) mean ± SD, MRC-5
Procedure, shortened: (§1)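 Cells were seeded at 3 × 10^3 per well and grown for 24 h at 37 °C/5% CO2. A T0 plate was read at dosing and the others after 72 h. MTT (5 mg mL−1 in PBS) was added for 2.5 h, formazan dissolved in DMSO, and absorbance read at 550 nm. GI50 was interpolated, in triplicate. SI compares MRC-5 with cancer-line activity.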

[1] = test system: HCT-116 colorectal carcinoma cells; experiment: MTT cell viability assay, HCT-116; conditions: for Selectivity indices (SI), HCT-116: HCT-116 versus MRC-5 fibroblasts
Procedure, shortened: as §1

[2] = test system: MCF-7 breast cancer cells; experiment: MTT cell viability assay, MCF-7; conditions: for Selectivity indices (SI), MCF-7: MCF-7 versus MRC-5 fibroblasts
Procedure, shortened: as §1

HCT-116 cells = experiment: Clonogenic assay, HCT-116 colony formation; conditions: 10 μM, 24 h exposure; second group, printed as HCT-116
Procedure, shortened: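 HCT-116 cells (RPMI 1640, 10% FBS, 1% glutamine) were seeded at 400 per well in 6-well plates and left to attach for 24 h. They were given test compound at 5 or 10 μM for 24 h, with medium alone as control. Cells were then washed with cold PBS and grown in fresh medium at 37 °C until control colonies reached ≥50 cells. Colonies were methanol-fixed, stained with 0.05% methylene blue and counted. Survival fraction is % of control, from five independent trials (n = 2 each).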

[3] = Homo sapiens, HCT-116, 72 h, read-out: GI50 values (M) mean ± SD, HCT-116
[4] = Homo sapiens, MCF7, 72 h, read-out: GI50 values (M) mean ± SD, MCF-7
[5] = Homo sapiens, MCF7, 72 h, read-out: GI50 values (µM) mean ±SD, MCF-7
[6] = read-out: GI50 values (M) mean ± SD, HCT-116, MTT, 72 h exposure
[7] = read-out: GI50 values (M) mean ± SD, MCF-7, MTT, 72 h exposure

| Molecule | GI50 [1, 3] [M] | GI50 [2, 4] [M] | GI50 (MRC-5 fibroblasts; Homo sapiens, MRC5, 72 h) [M] | Selectivity indices (SI), HCT-116 [1] | Selectivity indices (SI), MCF-7 [2] | other results |
| --- | --- | --- | --- | --- | --- | --- |
| COc1ccc(C=NNc2nc(-c3ccc(C#N)cc3)cs2)c(OC)c1 [Compound 3l, 2-(2-(2,4-Dimethoxybenzylidene)hydrazinyl)-4-(4-cyanophenyl) thiazole] | 8.4e-06 ± 9e-07 | 9.2e-06 ± 4e-07 | 3.01e-05 ± 6e-07 | 3.6 | 3.3 | GI50 values (µM) mean ±SD, MRC-5 (MRC-5 fibroblasts; MTT, 72 h exposure): no significant activity |
| N#Cc1ccc(-c2csc(NN=Cc3cc(Cl)ccc3O)n2)cc1 [Compound 3g, 2-(2-(5-Chloro-2-hydroxybenzylidene) hydrazinyl)-4-(4-cyanophenyl) thiazole] | 9.7e-06 ± 4e-07 | 4.1e-06 ± 4e-07 | 1.68e-05 ± 7e-07 | 1.7 | 4.1 |  |
| N#Cc1ccc(-c2csc(NN=Cc3cccc(F)c3)n2)cc1 [Compound 3b, 2-(2-(3-Fluorobenzylidene)hydrazinyl)-4-(4-cyanophenyl) thiazole] |  |  |  |  |  | GI50 ([1]; Homo sapiens, HCT-116, 72 h, read-out: GI50 values (µM) mean ±SD, HCT-116): 2.2e-06 M; GI50 [2, 5]: 3.66e-05 M |
| COc1cc(C=NNc2nc(-c3ccc(C#N)cc3)cs2)cc(OC)c1 [Compound 3o, 2-(2-(3,5-Dimethoxybenzylidene)hydrazinyl)-4-(4-cyanophenyl) thiazole] | 3.56e-05 ± 1.1e-06 | 4.78e-05 ± 1.1e-06 | 1.65e-05 ± 5e-07 | 0.5 | 0.4 |  |
| N#Cc1ccc(-c2csc(NN=Cc3ccccc3F)n2)cc1 [Compound 3a, 2-(2-(2-Fluorobenzylidene)hydrazinyl)-4-(4-cyanophenyl) thiazole] |  |  |  |  |  | colony formation (HCT-116 cells): completely prevented colony formation |
| CCOc1cc(C=NNc2nc(-c3ccc(C#N)cc3)cs2)ccc1O [Compound 3s, 2-(2-(3-Ethoxy-4-hydroxybenzylidene) hydrazinyl)-4-(4-cyanophenyl) thiazole] | 8.4e-06 ± 6e-07 | 7.3e-06 ± 8e-07 | 1.81e-05 ± 4e-07 | 2.2 | 2.5 |  |
| N#Cc1ccc(-c2csc(N/N=C/c3cccc(I)c3)n2)cc1 [d] | 1.13e-05 ± 7e-07 | 2.3e-06 ± 2e-07 | 3.49e-05 ± 3e-07 |  |  |  |
| N#Cc1ccc(-c2csc(NN=Cc3ccc(Cl)c(Cl)c3)n2)cc1 [Compound 3u, 2-(2-(3,4-Dichlorobenzylidene)hydrazinyl)-4-(4-cyanophenyl) thiazole] | 2.72e-05 ± 5e-07 | 1.28e-05 ± 7e-07 | 3.04e-05 ± 2e-07 | 1.1 | 2.4 |  |
| N#Cc1ccc(-c2csc(NN=Cc3cc(F)cc(Br)c3)n2)cc1 [Compound 3p, 2-(2-(3-Bromo-5-fluorobenzylidene)hydrazinyl)-4-(4-cyanophenyl) thiazole] | 8.1e-06 ± 2e-07 | 7.3e-06 ± 2e-07 | 1.77e-05 ± 7e-07 | 2.2 | 2.4 |  |
| N.N.[Cl][Pt][Cl] [cisplatin, reference compound] |  |  |  | 0.9 | 1.3 | GI50 (MRC-5 fibroblasts; MTT, 72 h exposure): 9.7e-06 ± 4e-07 M; GI50 [1, 6]: 9.8e-06 ± 2e-07 M; GI50 [2, 7]: 7.5e-06 ± 7e-07 M |
| N#Cc1ccc(-c2csc(NN=Cc3cccc(I)c3)n2)cc1 [Compound 3d, 2-(2-(3-Iodobenzylidene)hydrazinyl)-4-(4-cyanophenyl) thiazole] |  |  |  |  |  | fold reduction in potency against HCT-116 cells ([1]; relative to its potency against MCF-7 cells): 5 fold; GI50 [2, 5]: 2.3e-06 M |
| 2-(2-(1-(4-Fluorophenyl)ethylidene)hydrazinyl)-4-(4-cyanophenyl) thiazole [Compound 3e] |  |  |  | 6.5 | 1.6 | GI50 (MRC-5 fibroblasts; MTT, 72 h exposure): 4.47e-05 ± 2e-07 M; GI50 [1, 6]: 6.9e-06 ± 2e-07 M; GI50 [2, 7]: 2.85e-05 ± 8e-07 M |
| COc1ccc(C=NNc2nc(-c3ccc(C#N)cc3)cs2)c(C)c1 [Compound 3k, 2-(2-(4-Methoxy-2-methylbenzylidene) hydrazinyl)-4-(4-cyanophenyl) thiazole] | 3.7e-05 ± 9e-07 | 3.68e-05 ± 2.7e-06 | 1.61e-05 ± 2e-07 | 0.4 | 0.4 |  |

The remaining molecules from weak to strong by GI50 [1, 3], led by results:

| GI50 [1, 3] [M] | GI50 [2, 4] [M] | Molecule | GI50 (MRC-5 fibroblasts; Homo sapiens, MRC5, 72 h) [M] | Selectivity indices (SI), HCT-116 [1] | Selectivity indices (SI), MCF-7 [2] | other results |
| --- | --- | --- | --- | --- | --- | --- |
| 8e-06 ± 3e-07 | 7.1e-06 ± 3e-07 | Cc1ccc(C)c(C=NNc2nc(-c3ccc(C#N)cc3)cs2)c1 [Compound 3i, 2-(2-(2,5-Dimethylbenzylidene)hydrazinyl)-4-(4-cyanophenyl) thiazole] | 6.2e-06 ± 4e-07 | 0.8 | 0.9 |  |
| 6.9e-06 ± 2.5e-06 | 3.7e-06 ± 4e-07 | COc1ccc(OC)c(C=NNc2nc(-c3ccc(C#N)cc3)cs2)c1 [Compound 3j, 2-(2-(2,5-Dimethoxybenzylidene)hydrazinyl)-4-(4-cyanophenyl) thiazole] | 2.25e-05 ± 1e-07 | 3.3 | 6.1 |  |
| 6.5e-06 ± 2.6e-06 | 4.5e-06 ± 1.4e-06 | Cc1ccc(C=NNc2nc(-c3ccc(C#N)cc3)cs2)cc1C [Compound 3t, 2-(2-(3,4-Dimethylbenzylidene)hydrazinyl)-4-(4-cyanophenyl) thiazole] | 1.32e-05 ± 3e-07 | 2 | 2.9 | colony formation (HCT-116 cells): completely prevented colony formation |
| 6.2e-06 ± 5e-07 | 4.3e-06 ± 3e-07 | N#Cc1ccc(-c2csc(NN=Cc3cc(Br)cs3)n2)cc1 [3c′, 2-(2-((4-Bromothiophen-2-yl)methylene)hydrazinyl)-4-(4-cyanophenyl) thiazole] | 7.6e-06 ± 1e-07 | 1.2 | 1.8 |  |
| 4.7e-06 ± 1.3e-06 | 2e-06 ± 8e-07 | N#Cc1ccc(-c2csc(NN=Cc3ccc(C(F)(F)F)cc3C(F)(F)F)n2)cc1 [Compound 3m, 2-(2-(2,4-Bis-(trifluoromethyl)benzylidene) hydrazinyl)-4-(4-cyanophenyl) thiazole] | 1.65e-05 ± 6e-07 | 3.5 | 8.3 |  |
| 4.7e-06 ± 3e-07 | 2.3e-06 ± 3e-07 | N#Cc1ccc(-c2csc(NN=Cc3c(O)cc(O)cc3O)n2)cc1 [Compound 3x, 2-(2-(2,4,6-Trihydroxybenzylidene)hydrazinyl)-4-(4-cyanophenyl) thiazole] | 1.58e-05 ± 5e-07 | 3.4 | 6.9 |  |
| 4.4e-06 ± 2e-07 | 9e-06 ± 1.2e-06 | Cc1nc(C=NNc2nc(-c3ccc(C#N)cc3)cs2)sc1C [3d′, 2-(2-((4,5-Dimethylthiazol-2-yl)methylene) hydrazinyl)-4-(4-cyanophenyl) thiazole] | 2.25e-05 ± 2e-06 | 5.1 | 2.5 |  |
| 4e-06 ± 1e-06 | 4.2e-06 ± 6e-07 | Cc1cc(C)c(C=NNc2nc(-c3ccc(C#N)cc3)cs2)c(C)c1 [Compound 3v, 2-(2-(2,4,6-Trimethylbenzylidene)hydrazinyl)-4-(4-cyanophenyl) thiazole] | 1.12e-05 ± 3e-07 | 2.8 | 2.7 |  |
| 3.1e-06 ± 1.5e-06 | 3.4e-06 ± 1e-06 | N#Cc1ccc(-c2csc(N/N=C/c3ccccc3F)n2)cc1 [a] | 1.66e-05 ± 1e-07 |  |  |  |
| 3e-06 ± 1e-06 | 4.1e-06 ± 4e-07 | N#Cc1ccc(-c2csc(NN=Cc3cc(Br)cc([N+](=O)[O-])c3)n2)cc1 [Compound 3r, 2-(2-(3-Bromo-5-nitrobenzylidene)hydrazinyl)-4-(4-cyanophenyl) thiazole] | 1.22e-05 ± 6e-07 | 4.1 | 3 |  |
| 2.2e-06 ± 5e-07 | 3.66e-05 ± 1.4e-06 | N#Cc1ccc(-c2csc(N/N=C/c3cccc(F)c3)n2)cc1 [b] | 1.68e-05 ± 5e-07 |  |  |  |
| 2.2e-06 ± 1e-07 | 2.6e-06 ± 1e-07 | N#Cc1ccc(-c2csc(NN=Cc3cc(F)cc(C(F)(F)F)c3)n2)cc1 [Compound 3q, 2-(2-(3-Fluoro-5-(trifluoromethyl)benzylidene) hydrazinyl)-4-(4-cyanophenyl) thiazole] | 9e-06 ± 1e-07 | 4.1 | 3.5 | colony formation (HCT-116 cells): completely prevented colony formation |
| 1.9e-06 ± 5e-07 | 2.5e-06 ± 2e-07 | COc1cc(OC)c(OC)cc1C=NNc1nc(-c2ccc(C#N)cc2)cs1 [Compound 3z, 2-(2-(2,4,5-Trimethoxybenzylidene)hydrazinyl)-4-(4-cyanophenyl) thiazole] | 2.18e-05 ± 2e-07 | 11.5 | 8.7 | fold increase in activity against HCT-116 cells ([1]; relative to compound 3j): 3.5 fold |
| 1.6e-06 ± 4e-07 | 2.7e-06 ± 1e-07 | COc1cc(C=NNc2nc(-c3ccc(C#N)cc3)cs2)cc(OC)c1OC [Compound 3y, 2-(2-(3,4,5-Trimethoxybenzylidene)hydrazinyl)-4-(4-cyanophenyl) thiazole] | 2.34e-05 ± 3e-07 | 14.6 | 8.7 |  |
| 1.5e-06 ± 8e-07 | 7e-06 ± 2e-07 | N#Cc1ccc(-c2csc(NN=Cc3c(F)cc(F)cc3F)n2)cc1 [Compound 3w, 2-(2-(2,4,6-Trifluorobenzylidene)hydrazinyl)-4-(4-cyanophenyl) thiazole] | 1.1e-06 ± 5e-07 | 0.7 | 0.2 |  |
